# Assay results: ChEMBL document CHEMBL4334465, “SAR Studies on Aromatic Acylhydrazone-Based Inhibitors of Fungal Sphingolipid Synthesis as Next-Generation Antifungal Agents” (J Med Chem, 2019)
# The source made the active and inactive calls. The calls are words filed in the database; no cut-off is given here.
# Tests used:
# [Candida] auris [1] = Antifungal activity against Candida auris assessed as FICI in presence of fluconazole; format: functional, Candidozyma auris
# Method in brief: (§1)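 Checkerboard combination scored by fractional inhibitory concentration index. Acylhydrazone serially diluted 16 to 0.015 μg/mL (11 dilutions). Partner drug in seven dilutions: fluconazole 12 to 0.19 μg/mL, amphotericin B 5 to 0.078 μg/mL, caspofungin, itraconazole or voriconazole 8 to 0.007 μg/mL.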
# Pichia kudriavzevii [2] = experiment: Antifungal activity against Candida krusei 6258 assessed as FICI in presence of voriconazole; format: functional; method in brief: as §1
# Aspergillus fumigatus [3] = experiment: Antifungal activity against Aspergillus fumigatus assessed as FICI in presence of itraconazole; format: functional; method in brief: as §1
# Pichia kudriavzevii [4] = experiment: Antifungal activity against Candida krusei 6258 assessed as FICI in presence of caspofungin; format: functional; method in brief: as §1
# Aspergillus fumigatus [5] = experiment: Antifungal activity against Aspergillus fumigatus assessed as FICI in presence of fluconazole; format: functional; method in brief: as §1
# Pichia kudriavzevii [6] = experiment: Antifungal activity against fluconazole-resistant Candida krusei assessed as FICI in presence of voriconazole; format: functional
# Method in brief: (§2)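 Checkerboard in 96-well plate. Test compound diluted 16 to 0.015 μg/mL (11 dilutions) against the partner drug in seven dilutions: fluconazole 12 to 0.19 μg/mL, caspofungin, itraconazole or voriconazole 8 to 0.007 μg/mL. Fractional inhibitory concentration index (FICI) calculated from the combinations.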
# Candida parapsilosis [7] = experiment: Antifungal activity against Candida parapsilosis assessed as FICI in presence of caspofungin; format: functional; method in brief: as §1
# Pichia kudriavzevii [8] = experiment: Antifungal activity against Candida krusei measured after 24 to 72 hrs; format: functional
# Method in brief: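 MIC by modified CLSI broth microdilution. Candida strains grown in YNB without ammonium sulfate or amino acids with 1% asparagine, pH 7.0, 2% glucose. Inoculum per CLSI M27A3. Compound serially diluted 32 to 0.03 μg/mL. Incubation 37°C, 5% CO₂, 24–72 h, then OD450. MIC80 taken as the lowest concentration giving 80% growth inhibition versus untreated control.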
# Candida albicans [9] = experiment: Antifungal activity against Candida albicans assessed as FICI in presence of fluconazole; format: functional; method in brief: as §1
# [Candida] auris [10] = Antifungal activity against Candida auris assessed as FICI in presence of itraconazole; format: functional, Candidozyma auris; method in brief: as §1
# Cryptococcus neoformans [11] = experiment: Fungicidal activity against Cryptococcus neoformans H99 measured up to 96 hrs by time-kill assay; format: functional, organism-based; conditions: var grubii H99
# Method in brief: (§3)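 Overnight C. neoformans washed in PBS and resuspended in HEPES-buffered YNB, pH 7.4. 2 × 10⁴ cells exposed to a range of drug concentrations in 10 mL with 0.5% DMSO final, at 37°C, 5% CO₂, shaking at 200 rpm. Aliquots sampled over 96 h, diluted and plated on YPD; CFU counted after 48 h at 30°C.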
# A549 = experiment: Cytotoxicity against human A549 cells after 24 to 48 hrs by MTT assay; format: functional; conditions: read-out: LD50 (the source's name)
# Method in brief: (§4)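 A549 and HepG2 kept in DMEM with 10% FBS and 1% pen-strep. At passage 7, seeded at 10⁵ cells/well and allowed to adhere 14 h. Compound added at 0.03–128 μg/mL, untreated wells as controls. Incubation 37°C, 5% CO₂ for 24 or 48 h. MTT (5 mg/mL in PBS) added for 4 h, formazan dissolved in DMSO, OD570.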
# Candida parapsilosis [12] = experiment: Antifungal activity against Candida parapsilosis assessed as FICI in presence of voriconazole; format: functional; method in brief: as §1
# Aspergillus fumigatus [13] = experiment: Antifungal activity against Aspergillus fumigatus measured after 24 to 72 hrs; format: functional
# Method in brief: (§5)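 Modified CLSI broth microdilution with inoculum per M27A3. Compounds were serially diluted 32 to 0.03 μg/mL. Media: C. neoformans in HEPES-buffered YNB without amino acids (pH 7.0, 2% glucose); Candida strains in YNB without ammonium sulfate or amino acids plus 1% asparagine (pH 7.0, 2% glucose); A. fumigatus in RPMI (pH 7.0, 2% glucose).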
# Aspergillus fumigatus [14] = experiment: Antifungal activity against Aspergillus fumigatus assessed as FICI in presence of voriconazole; format: functional; method in brief: as §1
# [Candida] auris [15] = Antifungal activity against Candida auris assessed as FICI in presence of caspofungin; format: functional, Candidozyma auris; method in brief: as §1
# HepG2 = experiment: Cytotoxicity against human HepG2 cells after 24 to 48 hrs by MTT assay; format: functional; conditions: read-out: LD50 (the source's name); method in brief: as §4
# Cryptococcus neoformans [16] = experiment: Antifungal activity against Cryptococcus neoformans H99 measured after 24 to 72 hrs; format: functional; conditions: var grubii H99; method in brief: as §5
# [Candida] auris [17] = Antifungal activity against Candida auris assessed as FICI in presence of voriconazole; format: functional, Candidozyma auris; method in brief: as §1
# Candida parapsilosis [18] = experiment: Antifungal activity against Candida parapsilosis assessed as FICI in presence of itraconazole; format: functional; method in brief: as §1
# Cryptococcus neoformans [19] = experiment: Antifungal activity against Cryptococcus neoformans H99 assessed as FICI in presence of voriconazole; format: functional, var grubii H99; method in brief: as §1
# [20] = Selectivity index, ratio of LD50 for human A549 cells to MIC80 for Cryptococcus neoformans H99; format: toxicity; conditions: read-out: Selectivity Index
# Method in brief: (§6)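 SI = LD₅₀/MIC₈₀. Cytotoxicity: A549 or HepG2 cells (DMEM, 10% FBS, passage 7, 10⁵ cells/well) adhered 14 h, then exposed to 0.03–128 μg/mL for 24 or 48 h at 37°C, 5% CO₂; MTT 4 h, formazan dissolved in DMSO, read at 570 nm. MIC₈₀ against C. neoformans from broth microdilution in HEPES-buffered YNB, pH 7.0.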
# Cryptococcus neoformans [21] = experiment: Fungicidal activity against Cryptococcus neoformans H99 measured after 72 hrs by time-kill assay; format: functional, var grubii H99; method in brief: as §3
# Candida albicans [22] = experiment: Antifungal activity against Candida albicans assessed as FICI in presence of voriconazole; format: functional; method in brief: as §1
# Candida albicans [23] = experiment: Antifungal activity against Candida albicans assessed as FICI in presence of caspofungin; format: functional; method in brief: as §1
# [24] = Selectivity index, ratio of LD50 for human HepG2 cells to MIC80 for Cryptococcus neoformans H99; format: toxicity; conditions: read-out: Selectivity Index; method in brief: as §6
# Pichia kudriavzevii [25] = experiment: Antifungal activity against Candida krusei 6258 assessed as FICI in presence of itraconazole; format: functional; method in brief: as §1
# Cryptococcus neoformans [26] = experiment: Antifungal activity against Cryptococcus neoformans H99 assessed as FICI in presence of itraconazole; format: functional, var grubii H99; method in brief: as §1
# Pichia kudriavzevii [27] = experiment: Antifungal activity against fluconazole-resistant Candida krusei assessed as FICI in presence of itraconazole; format: functional; method in brief: as §2
# Cryptococcus neoformans [28] = experiment: Antifungal activity against Cryptococcus neoformans H99 assessed as FICI in presence of amphotericin B; format: functional, var grubii H99; method in brief: as §1
# [Candida] auris [29] = Antifungal activity against Candida auris measured after 24 to 72 hrs; format: functional; conditions: Candidozyma auris; method in brief: as §5
# Pichia kudriavzevii [30] = experiment: Antifungal activity against fluconazole-resistant Candida krusei assessed as FICI in presence of fluconazole; format: functional; method in brief: as §2
# Candida albicans [31] = experiment: Antifungal activity against Candida albicans measured after 24 to 72 hrs; format: functional; method in brief: as §5
# Candida parapsilosis [32] = experiment: Antifungal activity against Candida parapsilosis assessed as FICI in presence of fluconazole; format: functional; method in brief: as §1
# Cryptococcus neoformans [33] = experiment: Antifungal activity against Cryptococcus neoformans H99 assessed as FICI in presence of fluconazole; format: functional, var grubii H99; method in brief: as §1
# Candida parapsilosis [34] = experiment: Antifungal activity against Candida parapsilosis measured after 24 to 72 hrs; format: functional; conditions: Lodderomyces parapsilosis; method in brief: as §5
# Candida albicans [35] = experiment: Antifungal activity against Candida albicans assessed as FICI in presence of itraconazole; format: functional; method in brief: as §1
# Pichia kudriavzevii [36] = experiment: Antifungal activity against fluconazole-resistant Candida krusei assessed as FICI in presence of caspofungin; format: functional; method in brief: as §2
# Pichia kudriavzevii [37] = experiment: Antifungal activity against Candida krusei 6258 assessed as FICI in presence of fluconazole; format: functional; method in brief: as §1
# Cryptococcus neoformans [38] = experiment: Inhibition of glucosylceramide synthesis in Cryptococcus neoformans H99 in presence of [3H]palmitate; format: functional, organism-based; conditions: var grubii H99
# J774 = experiment: Inhibition of glucosylceramide synthesis in mouse J774 cells in presence of [3H]palmitate; format: cell-based
# Cryptococcus neoformans [39] = experiment: Antifungal activity against Cryptococcus neoformans H99 infected in CBA/J mouse assessed as increase in survival at 1.2 mg/kg, ip; format: functional, organism-based; conditions: var grubii H99
structure (smiles),measurement,setting,value
O=C(N/N=C/c1ccc(Br)cc1O)c1ccc(Br)cc1Br,fractional inhibitory concentration index (FICI),[Candida] auris [1],2
same,fractional inhibitory concentration index (FICI),Pichia kudriavzevii [2],1.25
same,fractional inhibitory concentration index (FICI),Aspergillus fumigatus [3],0.484
same,fractional inhibitory concentration index (FICI),Pichia kudriavzevii [4],2
same,fractional inhibitory concentration index (FICI),Aspergillus fumigatus [5],2
same,fractional inhibitory concentration index (FICI),Pichia kudriavzevii [6],0.281
same,fractional inhibitory concentration index (FICI),Candida parapsilosis [7],2
same,MIC80,Pichia kudriavzevii [8],> 16 µg/mL
same,fractional inhibitory concentration index (FICI),Candida albicans [9],0.625
same,fractional inhibitory concentration index (FICI),[Candida] auris [10],0.508
same,Activity,Cryptococcus neoformans [11],Dose-dependent effect
same,CC50,A549,64 µg/mL
same,fractional inhibitory concentration index (FICI),Candida parapsilosis [12],0.076
same,MIC80,Aspergillus fumigatus [13],> 16 µg/mL
same,fractional inhibitory concentration index (FICI),Aspergillus fumigatus [14],0.515
same,fractional inhibitory concentration index (FICI),[Candida] auris [15],2
same,CC50,HepG2,128 µg/mL
same,MIC80,Cryptococcus neoformans [16],0.06 µg/mL
same,fractional inhibitory concentration index (FICI),[Candida] auris [17],1.016
same,fractional inhibitory concentration index (FICI),Candida parapsilosis [18],0.124
same,fractional inhibitory concentration index (FICI),Cryptococcus neoformans [19],0.072
same,selectivity ratio,[20],1070
same,MFC100,Cryptococcus neoformans [21],0.06 µg/mL
same,fractional inhibitory concentration index (FICI),Candida albicans [22],0.256
same,fractional inhibitory concentration index (FICI),Candida albicans [23],0.502
same,selectivity ratio,[24],2130
same,fractional inhibitory concentration index (FICI),Pichia kudriavzevii [25],1.063
same,fractional inhibitory concentration index (FICI),Cryptococcus neoformans [26],0.072
same,fractional inhibitory concentration index (FICI),Pichia kudriavzevii [27],0.252
same,fractional inhibitory concentration index (FICI),Cryptococcus neoformans [28],0.086
same,MIC80,[Candida] auris [29],> 16 µg/mL
same,fractional inhibitory concentration index (FICI),Pichia kudriavzevii [30],2
same,MIC80,Candida albicans [31],> 16 µg/mL
same,fractional inhibitory concentration index (FICI),Candida parapsilosis [32],1.002
same,fractional inhibitory concentration index (FICI),Cryptococcus neoformans [33],0.065
same,MIC80,Candida parapsilosis [34],8 µg/mL
same,fractional inhibitory concentration index (FICI),Candida albicans [35],0.128
same,fractional inhibitory concentration index (FICI),Pichia kudriavzevii [36],2
same,fractional inhibitory concentration index (FICI),Pichia kudriavzevii [37],2
Cc1ccccc1C(=O)N/N=C/c1cc(Br)ccc1O,inhibition,Cryptococcus neoformans [38],Dose-dependent effect
same,inhibition (INH),J774,Dose-dependent effect
same,Activity,Cryptococcus neoformans [39],Active
